Assay results published in ChEMBL document CHEMBL3352374, “Discovery of novel Bcr-Abl inhibitors targeting myristoyl pocket and ATP site” (Bioorg Med Chem, 2014).

How the values were obtained:
K562 = assay: Antiproliferative activity against Bcr/Abl positive human K562 cells after 48 hrs by MTT method; format: functional, cell-based; settings: K562, 48 h
In short: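 Bcr–Abl positive K562 cells in exponential growth plated at 1 × 10⁴ cells/well and incubated 24 h at 37 °C. Compounds then added at various concentrations for 48 h. MTT (5 mg/mL) added for 4 h at 37 °C, supernatant discarded, formazan dissolved in DMSO. Absorbance read at 570 nm.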

Bcr/Abl fusion protein = Bcr/Abl fusion protein (Homo sapiens, UniProt P00519); assay: Inhibition of BCR/ABL (unknown origin) after 40 mins by ADP-Glo kinase assay; format: protein assay
Bcr/Abl fusion protein, sequence (P00519 whole entry, the tested form may be a part): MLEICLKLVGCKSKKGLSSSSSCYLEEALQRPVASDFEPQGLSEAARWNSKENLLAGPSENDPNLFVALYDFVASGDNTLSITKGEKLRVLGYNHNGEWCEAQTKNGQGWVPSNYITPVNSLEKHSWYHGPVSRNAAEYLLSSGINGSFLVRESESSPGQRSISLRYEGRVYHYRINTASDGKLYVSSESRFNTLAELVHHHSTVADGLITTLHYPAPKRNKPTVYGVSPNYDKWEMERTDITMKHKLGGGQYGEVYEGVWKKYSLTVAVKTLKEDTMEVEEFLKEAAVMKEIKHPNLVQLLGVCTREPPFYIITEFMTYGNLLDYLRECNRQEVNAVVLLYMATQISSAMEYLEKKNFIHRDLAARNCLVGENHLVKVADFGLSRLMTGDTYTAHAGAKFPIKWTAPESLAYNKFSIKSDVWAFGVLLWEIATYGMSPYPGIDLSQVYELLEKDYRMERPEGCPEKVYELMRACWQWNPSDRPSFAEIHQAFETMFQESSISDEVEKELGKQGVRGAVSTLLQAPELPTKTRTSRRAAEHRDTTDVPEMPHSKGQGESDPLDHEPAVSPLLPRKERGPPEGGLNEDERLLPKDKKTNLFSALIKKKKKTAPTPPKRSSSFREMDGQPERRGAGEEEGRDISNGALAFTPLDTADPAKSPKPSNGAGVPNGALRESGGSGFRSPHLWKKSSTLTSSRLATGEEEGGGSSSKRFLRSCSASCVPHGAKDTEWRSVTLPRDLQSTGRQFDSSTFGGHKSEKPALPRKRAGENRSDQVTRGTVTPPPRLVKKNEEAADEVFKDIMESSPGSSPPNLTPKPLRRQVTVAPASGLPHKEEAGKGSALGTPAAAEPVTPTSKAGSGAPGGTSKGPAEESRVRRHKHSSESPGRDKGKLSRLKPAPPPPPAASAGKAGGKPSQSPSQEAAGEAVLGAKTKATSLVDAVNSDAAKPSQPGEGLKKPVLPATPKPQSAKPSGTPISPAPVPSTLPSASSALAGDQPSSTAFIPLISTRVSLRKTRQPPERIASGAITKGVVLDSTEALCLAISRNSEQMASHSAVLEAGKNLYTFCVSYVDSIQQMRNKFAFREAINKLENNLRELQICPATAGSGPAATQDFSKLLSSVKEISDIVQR
Bcr/Abl fusion protein, sequence (P11274 whole entry, further chain, the tested form may be a part): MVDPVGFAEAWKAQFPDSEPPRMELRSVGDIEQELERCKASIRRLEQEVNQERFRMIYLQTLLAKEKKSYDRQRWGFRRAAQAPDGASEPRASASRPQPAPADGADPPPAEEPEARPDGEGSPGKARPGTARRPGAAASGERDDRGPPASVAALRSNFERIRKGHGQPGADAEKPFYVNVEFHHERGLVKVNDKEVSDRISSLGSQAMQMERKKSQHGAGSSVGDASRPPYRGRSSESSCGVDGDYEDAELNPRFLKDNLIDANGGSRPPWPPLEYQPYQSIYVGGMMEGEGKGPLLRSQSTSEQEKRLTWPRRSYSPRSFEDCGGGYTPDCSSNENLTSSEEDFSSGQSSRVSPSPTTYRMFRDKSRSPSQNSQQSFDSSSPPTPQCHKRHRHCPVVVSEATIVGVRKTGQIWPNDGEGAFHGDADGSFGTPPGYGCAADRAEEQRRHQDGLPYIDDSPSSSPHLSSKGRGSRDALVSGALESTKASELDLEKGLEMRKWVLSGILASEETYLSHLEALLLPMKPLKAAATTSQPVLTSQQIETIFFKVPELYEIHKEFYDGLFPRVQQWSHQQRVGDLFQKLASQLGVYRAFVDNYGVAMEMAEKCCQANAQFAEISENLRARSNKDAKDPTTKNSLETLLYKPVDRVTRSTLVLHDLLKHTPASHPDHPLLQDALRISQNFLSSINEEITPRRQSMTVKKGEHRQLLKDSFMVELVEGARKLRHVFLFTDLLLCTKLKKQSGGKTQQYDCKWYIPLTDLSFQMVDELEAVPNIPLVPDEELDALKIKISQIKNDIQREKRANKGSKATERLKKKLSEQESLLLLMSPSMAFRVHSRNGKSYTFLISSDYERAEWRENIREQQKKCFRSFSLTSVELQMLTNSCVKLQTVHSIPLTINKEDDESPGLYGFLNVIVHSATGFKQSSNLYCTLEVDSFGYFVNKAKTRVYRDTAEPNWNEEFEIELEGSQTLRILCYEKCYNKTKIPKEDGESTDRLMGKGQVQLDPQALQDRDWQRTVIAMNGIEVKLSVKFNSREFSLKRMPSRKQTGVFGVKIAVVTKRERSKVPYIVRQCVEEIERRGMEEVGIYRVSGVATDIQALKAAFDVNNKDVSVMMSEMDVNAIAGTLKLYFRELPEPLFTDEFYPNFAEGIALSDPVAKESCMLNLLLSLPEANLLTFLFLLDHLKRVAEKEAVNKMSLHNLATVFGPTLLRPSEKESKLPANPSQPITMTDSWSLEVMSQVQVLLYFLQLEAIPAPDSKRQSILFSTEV

| IC50 (K562) [µM] | IC50 (Bcr/Abl fusion protein) [µM] | SMILES |
| --- | --- | --- |
| 283 | 78.6 | O=C(c1ccc(-c2cc(Nc3ccc(C(F)(F)F)cc3)ncn2)cc1)N1CCN(C(=O)c2ccccc2F)CC1 |
| > 500 | 354 | CC(C)(C)c1ccc(Nc2cc(-c3ccc(C(=O)N4CCN(C(=O)c5ccccc5F)CC4)cc3)ncn2)cc1 |
| 14.5 | 0.05 | O=C(c1ccc(-c2cc(Nc3ccccc3F)ncn2)cc1)N1CCN(C(=O)c2ccccc2F)CC1 |
| > 500 | > 500 | O=C(c1ccc(-c2cc(Nc3cccc(Br)c3)ncn2)cc1)N1CCN(C(=O)c2ccccc2F)CC1 |
| – | 0.385 | CC(=O)c1cccc(Nc2cc(-c3ccc(C(=O)N4CCN(C(=O)c5ccccc5F)CC4)cc3)ncn2)c1 |
| > 500 | > 500 | O=C(c1ccc(-c2cc(Nc3ccc(Cl)cc3Cl)ncn2)cc1)N1CCN(C(=O)c2ccccc2F)CC1 |
| 80.7 | 141 | O=C(c1ccc(-c2cc(Nc3ccccc3Cl)ncn2)cc1)N1CCN(C(=O)c2ccccc2F)CC1 |
| > 500 | > 500 | O=C(c1ccc(-c2cc(Nc3ccc(F)c(F)c3)ncn2)cc1)N1CCN(C(=O)c2ccccc2F)CC1 |
| – | 16.1 | COc1cccc(Nc2cc(-c3ccc(C(=O)N4CCN(C(=O)c5ccccc5F)CC4)cc3)ncn2)c1 |
| > 500 | > 500 | CC(C)c1cccc(Nc2cc(-c3ccc(C(=O)N4CCN(C(=O)c5ccccc5F)CC4)cc3)ncn2)c1 |
| – | 6.06 | O=C(c1ccc(-c2cc(Nc3cccc(F)c3)ncn2)cc1)N1CCN(C(=O)c2ccccc2Cl)CC1 |
| 21.4 | 0.07 | O=C(c1ccc(-c2cc(Nc3ccccc3Cl)ncn2)cc1)N1CCN(C(=O)c2ccccc2Cl)CC1 |
| 86.9 | 1.44 | O=C(c1ccc(-c2cc(Nc3ccc(F)cc3)ncn2)cc1)N1CCN(C(=O)c2cccc(C(F)(F)F)c2)CC1 |
| 106 | 13.5 | COc1cccc(Nc2cc(-c3ccc(C(=O)N4CCN(C(=O)c5cccc(C(F)(F)F)c5)CC4)cc3)ncn2)c1 |
| – | 0.872 | O=C(c1ccc(-c2cc(Nc3cccc(C(F)(F)F)c3)ncn2)cc1)N1CCN(C(=O)c2ccccc2F)CC1 |
| 17.8 | 0.017 | O=C(c1ccc(-c2cc(Nc3cccc(F)c3)ncn2)cc1)N1CCN(C(=O)c2ccccc2F)CC1 |
| 306 | – | O=C(c1ccc(-c2cc(Nc3ccc(Br)cc3)ncn2)cc1)N1CCN(C(=O)c2ccccc2F)CC1 |
| 363 | 277 | O=C(c1ccc(-c2cc(Nc3ccc(F)cc3)ncn2)cc1)N1CCN(C(=O)c2ccccc2F)CC1 |
| > 500 | > 500 | Cc1ccc(Nc2cc(-c3ccc(C(=O)N4CCN(C(=O)c5ccccc5F)CC4)cc3)ncn2)cc1Cl |
| > 500 | > 500 | O=C(c1ccc(-c2cc(Nc3ccc(Cl)c(Cl)c3)ncn2)cc1)N1CCN(C(=O)c2ccccc2F)CC1 |
| – | 91.8 | O=C(c1ccc(-c2cc(Nc3cccc(Cl)c3)ncn2)cc1)N1CCN(C(=O)c2ccccc2F)CC1 |
| 60.4 | 0.13 | O=C(c1ccc(-c2cc(Nc3cc(C(F)(F)F)cc(C(F)(F)F)c3)ncn2)cc1)N1CCN(C(=O)c2ccccc2F)CC1 |
| > 500 | – | Cc1ccc(Nc2cc(-c3ccc(C(=O)N4CCN(C(=O)c5ccccc5F)CC4)cc3)ncn2)cc1 |
| 102 | – | COc1cccc(Nc2cc(-c3ccc(C(=O)N4CCN(C(=O)c5ccccc5Cl)CC4)cc3)ncn2)c1 |
| – | > 500 | CC(C)(C)c1ccc(Nc2cc(-c3ccc(C(=O)N4CCN(C(=O)c5ccccc5Cl)CC4)cc3)ncn2)cc1 |
| 25.9 | 0.563 | O=C(c1ccc(-c2cc(Nc3cccc(C(F)(F)F)c3)ncn2)cc1)N1CCN(C(=O)c2cccc(C(F)(F)F)c2)CC1 |
| 562 | 266 | O=C(c1ccc(-c2cc(Nc3ccc(Cl)cc3Cl)ncn2)cc1)N1CCN(C(=O)c2cccc(C(F)(F)F)c2)CC1 |
| 4.12 | – | Cc1ccc(NC(=O)c2ccc(CN3CCN(C)CC3)cc2)cc1Nc1nccc(-c2cccnc2)n1 [IMATINIB] |
